Screening results (PubChem)
Hits are enriched below; roughly 3.5% of the tested compounds scored in any of these assays.
MrgX1 antag = antagonists of human MrgX1 receptor, primary screen, HEK293 cells, Fluo-4 calcium flux; BAM8-22 antagonism; stronger effect = lower value; B-score at 10 µM; 310,000 compounds, 1.3% hits;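 active means calcium-response B-score plate-corrected more than 3 library SD below zero, starting fluorescence within 5 deviations, no agonist response on first addition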;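 further: peak minus trough fluorescence over baseline after final BAM8-22 challenge near maximal dose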
Target sequence (Q96LB2 whole entry, looked up): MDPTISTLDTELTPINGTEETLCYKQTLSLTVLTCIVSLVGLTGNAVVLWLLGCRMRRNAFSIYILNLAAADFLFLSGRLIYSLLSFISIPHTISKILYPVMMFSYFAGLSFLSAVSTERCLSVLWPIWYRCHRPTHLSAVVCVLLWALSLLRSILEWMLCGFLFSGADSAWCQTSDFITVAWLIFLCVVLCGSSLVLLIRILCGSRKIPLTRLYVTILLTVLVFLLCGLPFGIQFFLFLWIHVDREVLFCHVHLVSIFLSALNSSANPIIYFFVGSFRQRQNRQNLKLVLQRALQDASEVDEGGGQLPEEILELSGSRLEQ
RGS4 inh = RGS4 inhibitors, primary screen, cell-based, HEK293 M3R inducible RGS4, calcium flux | Fluo-4 calcium flux; stronger effect = higher value; triggered by carbachol at its EC20 | Regulator of G-protein signaling 4 (Homo sapiens), P49798 | 310,000 compounds, 0.45% hits | B-score at 10 µM;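 active means B-score, a plate-corrected calcium signal, over three deviations above library mean, with baseline fluorescence within five deviations of library mean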;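 further: RGS4 expression induced by doxycycline in cells with stable M3 receptor; B-score is computed from the integrated fluorescence ratio over baseline after carbachol; higher B-score means a larger calcium signal and so more RGS4 inhibition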
Target sequence (P49798 whole entry, looked up): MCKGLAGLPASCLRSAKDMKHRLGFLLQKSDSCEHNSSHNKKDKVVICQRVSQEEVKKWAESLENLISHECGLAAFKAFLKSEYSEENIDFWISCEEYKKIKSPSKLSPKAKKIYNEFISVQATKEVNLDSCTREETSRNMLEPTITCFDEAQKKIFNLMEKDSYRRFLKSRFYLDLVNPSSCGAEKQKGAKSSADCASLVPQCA
RGS4 pot = RGS4 potentiators or activators, primary screen, cell-based, HEK293 M3R inducible RGS4, calcium flux; 310,000 compounds, 0.92% hits; B-score at 10 µM; carbachol calcium flux Fluo4; stronger effect = lower value; AID 463111, 2010;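 active means B-score of the integrated calcium signal more than 4 SD below the library mean, with starting fluorescence not abnormally high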;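 further: negative B-score means reduced calcium response which marks RGS4 activation or potentiation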
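test system = M3R-expressing HEK293 line, RGS4 induced by doxycycline | probe or stimulus = carbachol at ECmax as muscarinic agonist stimulus | timing = dye loading 30 min 37 °C, buffer rest 30 min RT | signal = calcium dye Fluo4 fluorescence | evaluation = B score from integrated fluorescence ratio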
MrgX1 agonist = agonists of human MrgX1 receptor, primary screen, HEK293 cells, Fluo-4 calcium flux | Mas-related G-protein coupled receptor member X1 (Homo sapiens), Q96LB2 | Fluo-4 calcium fluorescence, agonist mode; stronger effect = higher value | B-score at 10 µM | 310,000 compounds, 0.44% hits;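 active means calcium response B-score plate-corrected fluorescence ratio at least 3 library SD, with starting fluorescence B-score inside 5 SD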
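Material: MrgX1-expressing HEK293 cells; input: 15,000 cells per well; doses: test compound given as first of three sequential additions; schedule: overnight plating before 1 h dye loading; technique: Fluo-4 NW calcium-flux fluorescence, kinetic read; evaluation: baseline-normalised fluorescence change ratio, B-scored; control set: plate-wise positive and negative controls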
MrgX1 allo act = positive allosteric modulators of MrgX1, primary screen, HEK293 cells, Fluo-4 calcium flux; Mas-related G-protein coupled receptor member X1 (Homo sapiens), Q96LB2; FDSS; stronger effect = higher value; B-score at 10 µM; 310,000 compounds, 0.63% hits; AID 588675, 2011;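 active means plate-corrected calcium response at least 3 library SD above typical, normal starting fluorescence, not activating the receptor alone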;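 further: compound read alongside a low EC10 to EC30 dose of BAM8-22 agonist; peak minus trough fluorescence over baseline measured at the second addition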
MrgX1 ant reconf = MrgX1 receptor antagonists, duplicate retest, confirmation, HEK293 cells, Fluo-4 calcium flux | shares compounds with MrgX1 antag | BAM8-22 calcium flux; stronger effect = lower value | remaining BAM8-22 calcium response % of control (stronger effect = lower value), % at 10 µM | 2,300 compounds, 19% hits | AID 602420, 2012;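 active means remaining agonist calcium response no higher than 100% minus 3 SD of agonist-only control wells, with starting fluorescence near control levels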;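 further: agonist BAM8-22 given at a near maximal EC90 to ECmax level; peak minus minimum fluorescence divided by baseline after agonist addition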
HEK293 Ca flux = nonspecific calcium signal in parental HEK293, confirmation, counter-screen for MrgX1 antagonist project, parental HEK293 cells, Fluo-4 calcium flux; shares compounds with MrgX1 antag; Fluo-4 calcium fluorescence, FDSS; fluorescence ratio F(max-min)/F0 at 10 µM; 4,000 compounds, 2% hits;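 active means duplicate-averaged calcium fluorescence ratio at least three times the standard deviation of buffer wells, a nonspecific response in parental cells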
HEK293 Ca counter = calcium response in parental HEK293 cells, primary screen, counter-screen for MrgX1 allosteric activator project, cell-based, Fluo-4 calcium flux, duplicate | 4,000 compounds, 0.4% hits | AID 624114, 2012 | shares compounds with MrgX1 antag | Fluo-4 fluorescence ratio; stronger effect = higher value | fluorescence ratio F(max-min)/F0 at 10 µM;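 active means calcium fluorescence ratio, averaged over duplicates, at least 3 SD of the buffer-well ratio, meaning a nonspecific response in receptor-free cells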;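 further: untransfected parental HEK293 lacking MrgX1 used as counterscreen for MrgX1 allosteric activators; fluorescence change taken during the second addition on a kinetic imager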
HEK293 Ca cntr2 = calcium response in parental HEK293 cells, primary screen, counter-screen for MrgX1 agonist project, cell-based, Fluo-4 calcium flux, duplicate, agonist mode; shares compounds with MrgX1 antag; 4,000 compounds, 8.7% hits; Fluo-4 calcium fluorescence (FDSS); stronger effect = higher value; fluorescence ratio F(max-min)/F0 at 10 µM;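 active means calcium fluorescence ratio at least three times the spread of buffer wells, meaning a non-specific response in parental cells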
Of the large screens only hits and unclear results are named; the others gave an inactive call (follow-up assays come after a bar, where shown); ! = repeats disagree.

COC(=O)CC1COc2ccccc2N1C(=O)c1cc(OC)c(OC)c(OC)c1 (stereo not given)	MrgX1 antag -5 | MrgX1 ant reconf inactive | HEK293 Ca flux inactive | HEK293 Ca counter inactive | HEK293 Ca cntr2 inactive
CCN(CC)S(=O)(=O)c1ccc(OC(C)C)nc1	MrgX1 antag -5.9 | MrgX1 ant reconf inactive | HEK293 Ca flux inactive | HEK293 Ca counter inactive | HEK293 Ca cntr2 inactive
O=C(CCNC(=O)c1ccc(Cl)cc1)NCc1cccc(C(F)(F)F)c1	MrgX1 antag -10 | MrgX1 ant reconf inactive | HEK293 Ca flux inactive | HEK293 Ca counter inactive | HEK293 Ca cntr2 inactive
NC(=O)c1sc2nc(-c3cccs3)ccc2c1N	none
CCOC(=O)c1ccccc1NC(=O)N1CCn2c(C)ccc2C1CC (stereo not given)	none
COc1ccc(S(=O)(=O)N2CCN(C(=O)COc3ccc(C)c(C)c3)CC2)cc1OC	none
COCC(=O)N1CCN(c2nc3ccccc3o2)CC1	MrgX1 antag -4.5 | MrgX1 ant reconf inactive | HEK293 Ca flux inactive | HEK293 Ca counter inactive | HEK293 Ca cntr2 inactive
CCCc1cc(-c2n[nH]c(=S)n2CC)cs1	none
COc1ccc(NS(=O)(=O)c2cccc(NC(=O)c3cnccn3)c2)cc1Br	none
O=C1CC(c2cccc(Oc3ccccc3)c2)NC(=O)N1 (stereo not given)	MrgX1 antag -8.2 | MrgX1 ant reconf inactive | HEK293 Ca flux inactive | HEK293 Ca counter inactive | HEK293 Ca cntr2 inactive
Cc1ccc2nc(SCCC#N)nc(C)c2c1	MrgX1 antag -8.1 | MrgX1 ant reconf inactive | HEK293 Ca flux inactive | HEK293 Ca counter inactive | HEK293 Ca cntr2 inactive
CCOC(=O)C1CCN(C(=O)Cn2c(=O)oc3cc(S(=O)(=O)N4CCCC4)ccc32)CC1	MrgX1 antag -5.1 | MrgX1 ant reconf inactive | HEK293 Ca flux inactive | HEK293 Ca counter inactive | HEK293 Ca cntr2 inactive
O=C(Nc1cccnc1)c1cc(-c2ccc(Br)cc2)on1	MrgX1 antag -8.7 | MrgX1 ant reconf inactive | HEK293 Ca flux inactive | HEK293 Ca counter inactive | HEK293 Ca cntr2 inactive
COc1ccccc1N(C)S(=O)(=O)c1ccc(C(=O)N2CCCC(C(F)(F)F)C2)cc1 (stereo not given)	none
CCN(CC)S(=O)(=O)c1ccc2c(c1)N(CC(=O)N1CCC(C(N)=O)CC1)C(=O)CO2	none
COC(OC)c1ccc(C#N)c(=O)[nH]1	MrgX1 antag -6.2 | MrgX1 ant reconf 83% | HEK293 Ca flux inactive | HEK293 Ca counter inactive | HEK293 Ca cntr2 inactive
C=CCNC(=O)c1ccccc1NC(=O)C1COc2ccccc2O1 (stereo not given)	none
CC1CN(C(=O)CS(=O)(=O)Cc2ccc(Cl)cc2)CC(C)O1 (stereo not given)	MrgX1 antag -4.8 | MrgX1 ant reconf inactive | HEK293 Ca flux inactive | HEK293 Ca counter inactive | HEK293 Ca cntr2 inactive
O=C(O)c1ccc(N2N=C(c3ccccc3)CC2c2ccccc2)cc1 (stereo not given)	none
Cc1ccc(S(=O)(=O)N2CCN(C(=O)c3ccnn3C)CC2)cc1C	MrgX1 antag -5.7 | MrgX1 ant reconf inactive | HEK293 Ca flux inactive | HEK293 Ca counter inactive | HEK293 Ca cntr2 inactive
CC1(C)Cc2nc(N3CCOCC3)c(C#N)cc2CO1	MrgX1 antag -6.13 | MrgX1 ant reconf inactive | HEK293 Ca flux inactive | HEK293 Ca counter inactive | HEK293 Ca cntr2 inactive
O=C(NC(=S)Nn1cnnc1)c1ccccc1	MrgX1 antag -8.3 | MrgX1 ant reconf 75% | HEK293 Ca flux inactive | HEK293 Ca counter inactive | HEK293 Ca cntr2 inactive
NNc1ncnc2c1cnn2-c1ccccc1	none
CN(C)S(=O)(=O)c1cccc(NC(=O)c2ccc(COc3ccccc3)cc2)c1	MrgX1 antag -4.8, RGS4 pot -7.2 | MrgX1 ant reconf 57% | HEK293 Ca flux inactive | HEK293 Ca counter inactive | HEK293 Ca cntr2 inactive
Cc1ccc(Cc2nc(-c3cccnc3)no2)cc1	MrgX1 antag -4.8 | MrgX1 ant reconf inactive | HEK293 Ca flux inactive | HEK293 Ca counter inactive | HEK293 Ca cntr2 inactive
COC(=O)c1ccc(OC(=O)c2ccco2)cc1	none
O=C(Nc1ccnn1C1CCN(C(=O)c2cccc(C(F)(F)F)c2)CC1)C1CC1	none
CCOC(=O)CNC(=O)CSc1ccc(-c2nc3ccccc3[nH]2)cn1	MrgX1 antag -4.77 | MrgX1 ant reconf inactive | HEK293 Ca flux inactive | HEK293 Ca counter inactive | HEK293 Ca cntr2 inactive
CC(=O)Nc1ccc(S(=O)(=O)NCC2CCC(C(=O)NC(C)c3ccccc3)CC2)cc1 (stereo not given)	MrgX1 antag -6 | MrgX1 ant reconf inactive | HEK293 Ca flux inactive | HEK293 Ca counter inactive | HEK293 Ca cntr2 inactive
Cc1sc2ncnc(N3CCOCC3)c2c1C	none
CCn1cc(-c2csc(N)n2)c(C)n1	none
CCn1c(=O)n(CC)c2cc(S(=O)(=O)N3CCC(c4ccccc4)CC3)ccc21	MrgX1 antag -7.1 | MrgX1 ant reconf inactive | HEK293 Ca flux inactive | HEK293 Ca counter inactive | HEK293 Ca cntr2 inactive
CCOC(=O)Cn1c(=O)cc(C)c2ccccc21	MrgX1 antag -8.48 | MrgX1 ant reconf inactive | HEK293 Ca flux inactive | HEK293 Ca counter inactive | HEK293 Ca cntr2 inactive
Cc1ccc(S(=O)(=O)CCc2nc3ccccc3[nH]2)cc1	none
CCc1noc(C)c1C(=O)N(C)CC(=O)Nc1ccc(F)c(F)c1F	none
CCOc1ccc(/C=C2\SC(=S)N(C(C(=O)O)c3ccccc3)C2=O)cc1OC (stereo not given)	none
